Source: PubChem BioAssay
RGS4 block – human RGS4 inhibition. AID 463165. B-score at 10 µM. P49798. 0.45% of 310,000 active. HEK293 M3R/RGS4 inducible, Fluo-4 calcium flux; stronger effect = higher value; triggered by carbachol at its EC20;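 active = B-score, a plate-corrected calcium signal, over three deviations above library mean, with baseline fluorescence within five deviations of library mean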;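 also: RGS4 expression induced by doxycycline in cells with stable M3 receptor; B-score is computed from the integrated fluorescence ratio over baseline after carbachol; higher B-score means a larger calcium signal and so more RGS4 inhibition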
Target sequence (P49798 whole entry, looked up): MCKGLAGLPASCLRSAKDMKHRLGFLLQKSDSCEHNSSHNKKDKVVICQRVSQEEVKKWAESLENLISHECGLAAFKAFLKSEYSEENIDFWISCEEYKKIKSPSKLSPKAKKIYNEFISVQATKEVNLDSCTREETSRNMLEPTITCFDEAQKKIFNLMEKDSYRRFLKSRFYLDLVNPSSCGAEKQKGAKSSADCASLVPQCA
MrgX1 PAM – human MrgX1 positive allosteric modulation, primary screen. Q96LB2. MrgX1-HEK293, Fluo-4 calcium flux, FDSS; stronger effect = higher value. B-score at 10 µM. 0.63% of 310,000 active;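 active = plate-corrected calcium response at least 3 library SD above typical, normal starting fluorescence, not activating the receptor alone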;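 also: compound read alongside a low EC10 to EC30 dose of BAM8-22 agonist; peak minus trough fluorescence over baseline measured at the second addition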
RGS4 pot – RGS4 potentiation or activation; 0.92% of 310,000 active; HEK293 M3R/inducible RGS4, carbachol calcium flux Fluo4; stronger effect = lower value; AID 463111; B-score at 10 µM;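 active = B-score of the integrated calcium signal more than 4 SD below the library mean, with starting fluorescence not abnormally high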;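 also: negative B-score means reduced calcium response which marks RGS4 activation or potentiation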
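System – HEK293 FlpIn-TREx cells, stable M3R, doxycycline-inducible RGS4 · Reagent – ECmax carbachol challenge · Times – compound preincubation 20 min at room temperature before agonist · Technique – Fluo4 fluorescence kinetic imaging of calcium · Measure – B score of integrated Fluo4 ratio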
MrgX1 agonist – human MrgX1 receptor agonism, primary screen; 0.44% of 310,000 active; B-score at 10 µM; MrgX1-HEK293 cells, Fluo-4 calcium fluorescence, agonist mode; stronger effect = higher value;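 active = calcium response B-score plate-corrected fluorescence ratio at least 3 library SD, with starting fluorescence B-score inside 5 SD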
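Test system: HEK293 cells stably expressing human MrgX1 receptor; amount: 15,000 cells per well; doses: compound delivered in addition one of three; times: overnight plating before 1 h dye loading; detection: Fluo-4 NW calcium-flux fluorescence, kinetic read; read-out basis: B-scored fluorescence response ratio; controls: positive and negative controls per plate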
MrgX1 antag – blocks BAM8-22 activation of human MrgX1 receptor | 1.3% of 310,000 active | MRGX1-HEK293 calcium flux, Fluo-4, BAM8-22 antagonism; stronger effect = lower value | AID 588676 | B-score at 10 µM | Q96LB2;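 active = calcium-response B-score plate-corrected more than 3 library SD below zero, starting fluorescence within 5 deviations, no agonist response on first addition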;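 also: peak minus trough fluorescence over baseline after final BAM8-22 challenge near maximal dose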
RGS4 block valid – validation of RGS4 inhibitors; shares compounds with RGS4 block; HEK293 M3R/RGS4, carbachol calcium Fluo-4 fluorescence; carbachol added at its EC20; 0 = buffer wells, 100 = carbachol control; calcium response, % at 10 µM; 65% of 1,700 active; AID 492999;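 active = duplicate-averaged calcium response above the buffer-only control mean plus 5 SD of those controls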;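 also: integrated fluorescence ratio F max minus min over baseline F0; higher response in RGS4-induced cells means RGS4 inhibition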
M3R Ca ctr – non-induced cell nonspecific activity of RGS4 inhibitors. shares compounds with RGS4 block. HEK293 M3R non-induced, carbachol calcium Fluo-4; submaximal (EC20) carbachol stimulus; buffer wells 0%, carbachol control wells 100%. activity (percent), % at 10 µM. 20% of 1,900 active. AID 493000; call rule not given here;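 also: RGS4 induction absent so cells express M3R without RGS4; higher means more calcium signal and flags a non-specific hit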
RGS4 inh ctr2 – signal in non-induced cells without carbachol, RGS4 inhibitor counter-screen | shares compounds with RGS4 block | HEK293 M3R/RGS4 non-induced, Fluo-4 calcium, no carbachol; normalised: buffer wells 0%, carbachol wells 100% | calcium response (agonist-mode artifact), % at 10 µM | 22% of 1,900 active | AID 493001;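 active = duplicate-averaged calcium rise in uninduced cells above buffer wells' mean plus 5 SD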
* marks the source's active call; other numbers are inactive results; i = inactive; . = no result given. Hits are enriched below; roughly 3.5% of the tested compounds scored in any of these assays.

SMILES	RGS4 block	MrgX1 PAM	RGS4 pot	MrgX1 agonist	MrgX1 antag	RGS4 block valid	M3R Ca ctr	RGS4 inh ctr2
CCCOc1ccc(C2C(C(=O)/C=C/c3ccco3)=C(O)C(=O)N2CCN2CCOCC2)cc1OC (stereo unspecified)	i	i	i	i	i	.	.	.
COc1ccc(CCn2c(N)c(C(=O)NCc3ccco3)c3nc4ccccc4nc32)cc1	i	i	i	i	i	.	.	.
Cc1ccc(Cn2c(CCCO)nc3ccccc32)cc1	i	i	i	i	i	.	.	.
CCOC(=O)C1CCN(C(C(=O)NC2CCCC2)c2ccc(C)cc2)CC1 (stereo unspecified)	5.31*	i	i	i	i	21.0%*	i	i
Nc1cccn2c(-c3ccc(Cl)c(Cl)c3)cnc12	12*	i	i	i	i	7.5%*	i	i
O=c1[nH]c(/C=C/c2ccc([N+](=O)[O-])cc2)c([N+](=O)[O-])c(=O)[nH]1	i	i	i	i	i	i	i	i
CC(O)[C@H]1CNCCN1CC1(c2ccccc2)CC1 (stereo partly specified)	i	i	i	i	i	.	.	.
O=C(COC(=O)c1ccc(CNS(=O)(=O)c2ccc(F)c(Cl)c2)cc1)NC1CCCCCCC1	i	i	i	i	i	.	.	.
COc1ccc(Nc2nc(-c3ccc(OC)cc3)cs2)cc1	i	i	i	i	i	i	i	i
S=c1[nH]nc(-c2ccccn2)n1/N=C/c1ccc(Br)s1	i	i	i	i	i	.	.	.
OCCOCCn1c(C(CO)Nc2nc(-c3cccc(Br)c3)cs2)nc2ccccc21 (stereo unspecified)	i	i	i	i	i	.	i	7.5%*
COc1ccc(OC)c(/C=C/c2[nH]c(=O)[nH]c(=O)c2[N+](=O)[O-])c1	10.3*	.	i	.	.	33.5%*	i	i
COc1ccc(N2CCN(C(=O)CCC(=O)N3CC(C)Oc4ccc(C)cc43)CC2)cc1 (stereo unspecified)	i	i	i	i	i	.	.	.
Cc1ccc(C2=CC(c3ccc(C)cc3)n3ncnc3N2)cc1 (stereo unspecified)	i	i	i	i	i	.	.	.
COc1cccc(CCC(=O)N2CCC(n3nccc3NC(=O)CC(C)C)CC2)c1	i	i	i	i	i	.	.	.
CC(=O)Nc1ccccc1-c1nc2ccccc2nc1OCC(=O)c1ccc(Cl)cc1	i	i	i	i	i	.	.	.
Cc1nc(C)c(-c2nnc(-c3ccccc3Cl)o2)cc1C(=O)NN	i	i	i	i	i	.	.	.
CCOC(=O)C(=Cc1cc(=O)c(OC)co1)C(=O)OCC	8.01*	.	i	.	.	15.0%*	i	14.5%*
COc1ccc(C(=O)NCCNc2nc3cc(C)c(C)cc3cc2C)cc1	i	i	i	i	i	.	.	.
O=c1[nH]c(/C=C/c2ccccc2Cl)c([N+](=O)[O-])c(=O)[nH]1	10.5*	i	i	i	i	43.5%*	41.5%*	i
Cc1[nH]n(-c2ncc(-c3ccc(Cl)cc3)s2)c(=O)c1C(c1ccc(Cl)cc1)C(C#N)C#N (stereo unspecified)	18.5*	i	i	i	i	30.0%*	i	47.5%*
O=C(CSc1ccc(-c2ccco2)nn1)Nc1ccccc1F	i	i	i	i	i	.	.	.
Clc1ccc(C2=Nn3c(nnc3-c3n[nH]c4c3CCC4)SC2)cc1	i	i	i	i	i	i	i	i
